Compound activity as filed in PubChem BioAssay.
In the library only some 2.6% were active in any assay of this set; here they are far more common.
Ecoli rRNA inh – selective bacterial rRNA inhibition in E. coli; actives 1.6% (n = 350,000); E. coli WT GFP vs humanized-ribosome RFP mutants, fluorescence, 24 h; stronger effect = lower value; DMSO median 0, no signal -100; GFP signal change (wild-type ribosome), % (concentration not given with the values);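 active = significant combined selectivity score with lowered wild-type GFP, culture density cut under 30%, mutant RFP and density less affected; inactive = any of these conditions unmet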
Vif imaging – blocks HIV Vif function. HEK293T cells, Vif self-association by quenched fluorescence, imaging, 24 h. inhibition, % at 7.49 µM. actives 0.35% (n = 340,000). AID 602346; in the data active = inhibition above about 50%, passing the limit was not always enough
HIV Env fusion – inhibitors of HIV Env-mediated cell fusion. HeLa-JRFL Env/CEM21 cell fusion, luciferase. inhibition, % at 12.3 µM. actives 1.1% (n = 360,000);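 active = mean replicate inhibition score of at least 50 and every replicate individually at or above 50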;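 note: 0% = plate neutral controls and 100% = maraviroc near 300 nM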
miR-122 sensor – miR-122 inhibition in Huh7 cells | Huh7 miR-122 Renilla luciferase sensor, 48 h; neutral wells = 0, positive control = 100 | activation (reporter increase), % at 12.5 µM | actives 0.3% (n = 340,000) | AID 602342;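 active = mean replicate activation score at least 90 and every replicate individually at or above 90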;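 note: higher luciferase means less miR-122 activity so hits act as miR-122 inhibitors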
S100A4 inh HTS – S100A4-myosin IIA interaction inhibition. P26447. S100A4/TAMRA-MyoIIA peptide fluorescence polarization. inhibition, % at 10.7 µM. actives 0.14% (n = 360,000);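 active = mean inhibition of at least 70% across replicates, with every replicate also reaching that level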
Target sequence (P26447 whole entry, looked up): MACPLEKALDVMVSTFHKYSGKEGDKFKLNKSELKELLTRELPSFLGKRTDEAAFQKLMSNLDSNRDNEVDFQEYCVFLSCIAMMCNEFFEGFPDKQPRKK
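Test system: S100A4 monomer protein; Medium: HEPES pH 7.2 with CaCl2, KCl, NaCl, DTT, Triton; Probe or stimulus: TAMRA-labelled myosin IIA heavy-chain peptide probe, 5 nM; Doses: one dose per compound; Times: polarization read 5 min after assay mix addition, stable 5–60 min; Benchmarks: neutral control DMSO, positive control TFP.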
FN deposition inh – fibronectin deposition inhibition; actives 0.086% (n = 350,000); AH1F fibroblasts, Alexa488-fibronectin deposition fluorescence, overnight; inhibition, % at 12.6 µM;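 active = mean inhibition across replicates of 30% or more, regardless of how many single replicates reach that level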;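 note: positive control wells lacked labelled fibronectin entirely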
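Measured by – fluorescence 485/525 nm · System – AH1F fibroblast monolayer, labelled fibronectin deposition · Amount – 10000 cells per well · Buffer or medium – serum-reduced DMEM (2% serum) · Doses – single dose, pinned · Also added – fluorescent fibronectin at 24 nM final · Schedule – 1 h cell attachment, overnight exposure to compound and label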
Numbers without * were called inactive; [ ] = another dose, or the depositor's remark.

Results for Cc1cc(C(=O)NCCC2=CCCCC2)ccc1[N+](=O)[O-] ?
Ecoli rRNA inh: -34.8*; Vif imaging: -5.2; HIV Env fusion: -13.6; miR-122 sensor: -3.2; S100A4 inh HTS: -13.7

What do the screens show for `C[C@H]1CN(C)C(=O)Cc2ccccc2O[C@@H]1CN(C)S(C)(=O)=O`?
Ecoli rRNA inh: -0.7; FN deposition inh: -10.7

What do the screens show for `CC(C)(C)c1ccc(-c2noc(CCC(N)=O)n2)cc1`?
Ecoli rRNA inh: -3.2; Vif imaging: 8.9; HIV Env fusion: 100.1*; miR-122 sensor: -9.5; S100A4 inh HTS: -1.1; FN deposition inh: -1.7

Results for C[C@H]1CN([C@@H](C)CO)C(=O)c2cc(NS(=O)(=O)c3cccs3)ccc2O[C@H]1CN(C)C(=O)Nc1cccc2ccccc12 ?
Ecoli rRNA inh: -0.9; miR-122 sensor: 0.0[16.7 µM]; S100A4 inh HTS: -2.8; FN deposition inh: -13.7

What do the screens show for `CNC[C@H]1Oc2ccc(NS(=O)(=O)c3ccc(OC)cc3)cc2CC(=O)N([C@H](C)CO)C[C@@H]1C`?
Ecoli rRNA inh: -0.1; HIV Env fusion: -10.4[16.7 µM]; miR-122 sensor: -4.6[16.7 µM]

How did O=C(Nc1cccc(Cl)c1)N1C[C@H]2[C@@H](c3ccccc31)[C@H](CO)N2CC1CCCCC1 do in these assays?
Ecoli rRNA inh: -58.5*; miR-122 sensor: -3.2[16.7 µM]; S100A4 inh HTS: 2.4

How did CCCC(=O)Nc1ccc2c(c1)OC[C@@H](C)N(Cc1ccncc1)C[C@H](C)[C@H](OC)CN(C)C2=O do in these assays?
Ecoli rRNA inh: -5.2; HIV Env fusion: 9.0[16.7 µM]; miR-122 sensor: -14.3[16.7 µM]; S100A4 inh HTS: 121.0*; FN deposition inh: -6.5

Results for CC(Oc1cccc(Cl)c1)C(=O)NNC(=O)c1cccnc1 (stereo unspecified) ?
Ecoli rRNA inh: 8.8; Vif imaging: 13.6; HIV Env fusion: -2.1; S100A4 inh HTS: -1.6; FN deposition inh: 30.8*

Results for Cc1ccccc1-c1ccc2c(c1)O[C@@H](CN(C)C(=O)Nc1ccc(C(F)(F)F)cc1)[C@@H](C)CN([C@@H](C)CO)S2(=O)=O ?
Ecoli rRNA inh: -0.4; HIV Env fusion: 5.9[16.7 µM]; miR-122 sensor: -19.9[16.7 µM]; S100A4 inh HTS: 7.6; FN deposition inh: 4.3

How did Cc1c(C(=O)NN)nn(-c2ccc(Cl)cc2)c(=O)c1C#N do in these assays?
Ecoli rRNA inh: -15.9*; Vif imaging: -13.2; HIV Env fusion: -4.7; S100A4 inh HTS: -3.8; FN deposition inh: -7.6

Results for COc1ccc(C(=O)c2sc(Nc3ccccc3)c(C(=O)Nc3ccc(OC)c(OC)c3)c2N)cc1 ?
HIV Env fusion: 6.1; miR-122 sensor: -0.2; FN deposition inh: -1.7

How did CC1CCc2sc3ncnc(N4CCOCC4)c3c2C1 (stereo unspecified) do in these assays?
Vif imaging: 1.9; miR-122 sensor: -3.2

Results for O=C(CN1CCN(c2cccc(Cl)c2)CC1)Nc1ccc([N+](=O)[O-])cc1C(=O)Nc1ccccc1F ?
Ecoli rRNA inh: 7.0; Vif imaging: -2.4; HIV Env fusion: 93.0*; S100A4 inh HTS: 2.9; FN deposition inh: -2.7

What do the screens show for `COc1ccc(C(=O)Nc2cc(OC)c(NC(=O)Nc3ccccc3)cc2OC)cc1`?
Ecoli rRNA inh: -11.8; Vif imaging: 73.4*; HIV Env fusion: 14.9; miR-122 sensor: -9.8; S100A4 inh HTS: -0.5; FN deposition inh: -5.6

What do the screens show for `Nc1nc(SCc2ccccc2)c2ncn(Cc3ccccc3)c2n1`?
Ecoli rRNA inh: -16.5*; Vif imaging: 0.1; HIV Env fusion: 17.3; miR-122 sensor: -6.6; S100A4 inh HTS: 1.1

How did CC(C)C(=O)N1CCN(c2nc3ccc(Cl)cc3s2)CC1 do in these assays?
Ecoli rRNA inh: -34.8*; Vif imaging: -1.1; HIV Env fusion: -23.3; miR-122 sensor: -3.2; S100A4 inh HTS: -8.2; FN deposition inh: -3.8

Results for C[C@@H]1CCCCO[C@@H](CN(C)Cc2ccc3c(c2)OCO3)[C@@H](C)CN([C@H](C)CO)C(=O)c2cc(NS(=O)(=O)c3ccc(F)cc3)ccc2O1 ?
Ecoli rRNA inh: 10.4; HIV Env fusion: -14.2[16.7 µM]; miR-122 sensor: -1.8[16.7 µM]; S100A4 inh HTS: -4.2; FN deposition inh: -16.4

How did CNC(=O)C[C@H]1CC[C@H]2[C@@H](COc3ccc(NC(=O)Nc4ccc(F)c(F)c4)cc3C(=O)N2C)O1 do in these assays?
Ecoli rRNA inh: -1.2; HIV Env fusion: 5.4[16.7 µM]; miR-122 sensor: 33.3[16.7 µM]; S100A4 inh HTS: 3.3; FN deposition inh: -3.8

Results for C[C@H](CO)N1C[C@H](C)[C@@H](CN(C)S(=O)(=O)c2ccccc2)Oc2ccc(N(C)C)cc2C1=O ?
Ecoli rRNA inh: -2.9; HIV Env fusion: 4.2[16.7 µM]; miR-122 sensor: 24.4[16.7 µM]; S100A4 inh HTS: -14.1

What do the screens show for `CCCNc1nc(N2CCCC2)nc(N2CCCC2)n1`?
Ecoli rRNA inh: -21.1*; Vif imaging: -0.3; HIV Env fusion: 11.6; miR-122 sensor: -1.9; S100A4 inh HTS: -3.0; FN deposition inh: -6.6

How did COc1ccc(S(=O)(=O)N(C)C[C@@H]2Oc3ccc(NS(=O)(=O)c4cccs4)cc3C(=O)N([C@@H](C)CO)C[C@@H]2C)cc1 do in these assays?
Ecoli rRNA inh: 0.4; HIV Env fusion: 7.2[16.7 µM]; miR-122 sensor: 3.5[16.7 µM]; S100A4 inh HTS: -16.8

Results for CC(=O)C1=C(C)NC(SCC(=O)c2cc(Cl)ccc2Cl)=C(C#N)C1c1ccco1 (stereo unspecified) ?
Ecoli rRNA inh: -7.0; Vif imaging: 5.0; S100A4 inh HTS: 9.7

What do the screens show for `COc1ccccc1S(=O)(=O)N[C@@H]1CC[C@H](CC(=O)N2CCN(C)CC2)O[C@H]1CO`?
Ecoli rRNA inh: 2.8; HIV Env fusion: 7.5[16.7 µM]; miR-122 sensor: 10.5[16.7 µM]; S100A4 inh HTS: 4.3; FN deposition inh: 8.4

Results for CO[C@H]1CN(C)C(=O)c2cc(NC(=O)c3ccccc3F)ccc2OC[C@H](C)N(C)C[C@@H]1C ?
Ecoli rRNA inh: 0.7; HIV Env fusion: -14.0[16.7 µM]; miR-122 sensor: -3.9[16.7 µM]; S100A4 inh HTS: 16.3; FN deposition inh: 10.3

Results for C[C@H]1CN([C@@H](C)CO)C(=O)Cc2cc(NC(=O)CCCCCC(=O)Nc3ccccc3N)ccc2O[C@@H]1CN(C)Cc1ccccc1 ?
Ecoli rRNA inh: -1.4; HIV Env fusion: -4.0[16.7 µM]; miR-122 sensor: -10.5[16.7 µM]; S100A4 inh HTS: -3.4

How did COC(=O)N/N=C/c1cn(Cc2ccc(Cl)cc2Cl)c2ccccc12 do in these assays?
Ecoli rRNA inh: -27.9*; Vif imaging: -6.7; miR-122 sensor: -1.1; S100A4 inh HTS: -2.9; FN deposition inh: 0.5

What do the screens show for `Cc1ccc(N2C(=O)CC(c3c[nH]c4ccccc34)C2=O)cc1` (stereo unspecified)?
Ecoli rRNA inh: -14.8; Vif imaging: 1.9; HIV Env fusion: -33.4; miR-122 sensor: -5.1; S100A4 inh HTS: 57.8; FN deposition inh: 6.0

What do the screens show for `C[C@H]1CCCCO[C@H](CN(C)Cc2ccc(C(F)(F)F)cc2)[C@@H](C)CN([C@@H](C)CO)C(=O)c2cc(NC(=O)Cc3ccccc3)ccc2O1`?
Ecoli rRNA inh: -1.8; HIV Env fusion: inconclusive; miR-122 sensor: -7.8[16.7 µM]; FN deposition inh: -16.1
